Calls of active or inactive are those of the source. The calls are words filed in the database; no cut-off is given here.
Experiments:
Rattus norvegicus [1] = assay: Compound was evaluated for the inhibition of haloperidol induced catalepsy behavior in rats after sc administration.; format: functional; design: unit not given here
How it was run: (§1)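 Catalepsy was tested on a horizontal rod after 3 h. Test drug or vehicle was then given and catalepsy duration scored every 30 min for 2.5 h. One-way ANOVA with Dunnett's test over half-log dose multiples; MED was the lowest significant dose.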

Rattus norvegicus [2] = assay: Compound was evaluated for inhibition of apomorphine induced stereotypy behavior in rats after sc administration.; format: functional
How it was run: (§2)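 Male Sprague-Dawley rats (250–300 g, five per group) given test drug (2 mL/kg) or saline. At 1, 3 and 5 h they received apomorphine 0.75 mg/kg sc in water with 0.1% ascorbic acid. Stereotypy was rated every 10 min up to 50 min. ANOVA then Dunnett's t test over half-log dose multiples; MED was the lowest significant dose.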

Rattus norvegicus [3] = assay: Antipsychotic activity determined in vivo by inhibition of amphetamine induced locomotor behavior in rats by the sc administration.; format: functional
How it was run: (§3)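 Male Sprague-Dawley rats (275–325 g, eight per group) habituated overnight in automated activity boxes, then dosed with test compound suspended in 90% saline/5% ethanol/5% Emulphor. d-Amphetamine sulfate 1.36 mg/kg given 1 h later. Floor quadrant crossings counted over 3 h. ANOVA with Dunnett's test; ED50 and 95% confidence limits by probit analysis of means converted to percent inhibition.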

D(2) dopamine receptor = D(2) dopamine receptor (Rattus norvegicus, UniProt P61169); assay: Binding affinity to dopamine receptor D2 in the rat brain using [3H]NPA as radioligand; format: tissue-based
How it was run: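 Rat brain D2 binding with [3H]NPA as ligand. IC50 taken from dose-response curves over three log concentrations of test compound, each in triplicate.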

[4] = biological target: Adrenergic receptor alpha; assay: In vitro binding activity against Alpha receptor in rat brain using [3H]prazosin; format: tissue-based
How it was run: (§4)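 Whole rat brain minus cerebellum homogenized and washed twice in 50 mM Tris-HCl pH 7.7, resuspended in Tris pH 8.0. Incubated in triplicate with 0.22 nM (final) [3H]prazosin and drug, 25 °C, 30 min. Blank was 50 μM norepinephrine. Filtered through glass fiber and scintillation counted. IC50 from three log concentrations in triplicate.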

[5] = biological target: T1, 5-hydroxytryptamine receptor 1A (Rattus norvegicus, UniProt P19327); assay: Binding affinity to 5-hydroxytryptamine 1A receptor in the rat brain using [3H]8-hydroxy-2-(di-n-propylamine)tetralin as radioligand.; format: tissue-based
T1 sequence (P19327 whole entry): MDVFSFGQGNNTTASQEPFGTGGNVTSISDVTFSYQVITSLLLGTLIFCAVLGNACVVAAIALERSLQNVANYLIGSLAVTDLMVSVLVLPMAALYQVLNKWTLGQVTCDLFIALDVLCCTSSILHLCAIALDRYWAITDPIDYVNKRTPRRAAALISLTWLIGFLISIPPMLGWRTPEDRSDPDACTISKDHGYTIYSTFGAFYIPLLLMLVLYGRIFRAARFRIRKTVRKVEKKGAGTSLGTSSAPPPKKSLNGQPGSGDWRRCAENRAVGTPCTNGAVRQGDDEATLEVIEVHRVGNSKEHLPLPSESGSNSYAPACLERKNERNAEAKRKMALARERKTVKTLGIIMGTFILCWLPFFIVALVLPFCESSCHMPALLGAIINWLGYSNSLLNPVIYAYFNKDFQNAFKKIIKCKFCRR
How it was run: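 Rat forebrain P2 membranes: lysed in 5 mM Tris acetate pH 7.4, washed, preincubated 30 min at 30 °C. Incubated with [3H]-8-OH-DPAT and test drug, 30 °C, 20 min; filtered, scintillation counted.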

[6] = biological target: T2, Serotonin 2 (5-HT2) receptor (Rattus norvegicus, UniProt P30994+P08909+P14842); assay: (§5) Compound was evaluated In vitro for its activity by binding to 5-hydroxytryptamine 2 receptor in the rat brain using [3H]ketanserin as radioligand.; format: tissue-based
[7] = biological target: Adrenergic receptor alpha; assay: Compound was evaluated In vitro for its activity by binding to Alpha adrenergic receptor in the rat brain using [3H]prazosin as radioligand.; format: tissue-based
Rattus norvegicus [8] = assay: Compound was evaluated for the inhibition of apomorphine induced stereotypy behavior in rats after sc administration.; format: functional; design: unit not given here; how it was run: as §2
[9] = biological target: Adrenergic receptor alpha; assay: Compound was evaluated In vitro for its activity by binding to Alpha receptor in the rat brain using [3H]prazosin as radioligand.; format: tissue-based; how it was run: as §4
Rattus norvegicus [10] = assay: Compound was evaluated for the inhibition of haloperidol induced catalepsy behavior in rats after sc administration; Inactive; format: functional, organism-based
[11] = biological target: T2, Serotonin 2 (5-HT2) receptor; assay: Compound was evaluated for its activity by binding to 5-hydroxytryptamine 2 receptor in the rat brain using [3H]ketanserin as radioligand.; format: tissue-based
How it was run: (§6)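 Frozen male Sprague-Dawley rat brain cut into 20-μm cryostat sections. Incubated in 50 mM Tris pH 7.5 with 1 nM [3H]ketanserin and test drug, room temperature, 30 min; nonspecific binding with 2 μM pipamperone. Washed in ice-cold buffer, exposed to tritium film 6 weeks, read by densitometry.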

[12] = biological target: T2, Serotonin 2 (5-HT2) receptor; assay: as §5; format: tissue-based; how it was run: as §6; remark: listed apart in the source
Rattus norvegicus [13] = assay: Antipsychotic activity determined in vivo by inhibition of amphetamine induced locomotor behavior in rats by the po administration.; format: functional; how it was run: as §3
Rattus norvegicus [14] = assay: Compound was evaluated for the inhibition of apomorphine induced stereotypy behavior in rats after po administration.; format: functional; how it was run: as §2
Rattus norvegicus [15] = assay: Compound was evaluated for the inhibition of apomorphine induced stereotypy behavior in rats after ip administration.; format: functional; how it was run: as §2
Rattus norvegicus [16] = assay: Compound was evaluated for the inhibition of haloperidol induced catalepsy behavior in rats after po administration.; format: functional; how it was run: as §1

D(2) dopamine receptor, sequence (P61169 whole entry): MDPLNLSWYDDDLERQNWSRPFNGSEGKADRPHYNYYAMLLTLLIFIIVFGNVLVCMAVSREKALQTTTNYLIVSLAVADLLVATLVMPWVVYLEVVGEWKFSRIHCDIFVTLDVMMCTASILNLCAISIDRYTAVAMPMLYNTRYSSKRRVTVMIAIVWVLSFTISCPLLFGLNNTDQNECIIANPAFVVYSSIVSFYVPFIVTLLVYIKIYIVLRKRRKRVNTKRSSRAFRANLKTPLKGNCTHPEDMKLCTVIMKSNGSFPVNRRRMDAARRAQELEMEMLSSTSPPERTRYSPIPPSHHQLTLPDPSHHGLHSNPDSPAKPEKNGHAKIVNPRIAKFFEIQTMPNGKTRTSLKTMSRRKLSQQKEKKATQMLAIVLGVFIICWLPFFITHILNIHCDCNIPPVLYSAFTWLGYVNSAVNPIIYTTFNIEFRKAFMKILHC

Compound	ED50 (Rattus norvegicus [3]) [mg/kg]	IC50 (D(2) dopamine receptor) [nM]	IC50 [4] [nM]	IC50 [5] [nM]	MED (Rattus norvegicus [8])	also measured
Cc1sc(N)nc1-c1ccc(CCN2CCN(c3cccc4ccccc34)CC2)cc1	> 10	159	234	–	–	MED (Rattus norvegicus [1]): >3.2; MED (Rattus norvegicus [2]): >3.2
Oc1nc2ccc(CCN3CCN(c4cccc5ccccc45)CC3)cc2s1	–	–	–	2.2	>10	IC50 [6]: 50 nM; IC50 [7]: 24 nM
CNc1nc(-c2ccc(CCN3CCN(c4cccc5ccccc45)CC3)cc2)cs1	–	155	–	–	>10	IC50 [9]: 252 nM
O=C(CCCN1CCC(O)(c2ccc(Cl)cc2)CC1)c1ccc(F)cc1 [HALOPERIDOL]	–	–	–	–	0.032	MED (Rattus norvegicus [10]): inactive
Cc1nc(-c2ccc(CCN3CCN(c4cccc5ccccc45)CC3)cc2)cs1	–	108	166	–	>10	–
c1ccc2c(N3CCNCC3)cccc2c1	–	–	–	–	–	IC50 [11]: 62 nM
CC1(C)C(=O)Nc2ccc(CCN3CCN(c4cccc5ccccc45)CC3)cc21	–	86	40	6.9	–	IC50 [12]: 11.8 nM
Oc1nc2ccc(CCN3CCN(c4cccc5ccccc45)CC3)cc2o1	1.6	44	45	6.2	10	MED (Rattus norvegicus [1]): >10; ED50 (Rattus norvegicus [13]): 40.5 mg/kg; IC50 [12]: 10 nM
Nc1nc(-c2ccc(CCN3CCN(c4cccc5ccccc45)CC3)cc2)cs1	–	72	135	11	–	MED (Rattus norvegicus [14]): 32; MED (Rattus norvegicus [15]): 10; ED50 (Rattus norvegicus [13]): 25.3 mg/kg; MED (Rattus norvegicus [16]): 3.2; IC50 [6]: 385 nM
c1ccc2c(N3CCN(CCc4ccc(-c5csnn5)cc4)CC3)cccc2c1	–	83	105	–	>10	IC50 [11]: 237 nM
CCN1C(=O)Cc2cc(CCN3CCN(c4cccc5ccccc45)CC3)ccc21	–	81.2	248	2.9	–	–
O=C1Cc2cc(CCN3CCN(c4cccc5ccccc45)CC3)ccc2N1	1.21	38	24	4.87	–	MED (Rattus norvegicus [1]): >10; ED50 (Rattus norvegicus [13]): 13.3 mg/kg; MED (Rattus norvegicus [16]): 10; IC50 [6]: 20 nM
CN1CCN(C2=Nc3cc(Cl)ccc3Nc3ccccc32)CC1 [CLOZAPINE]	6.9	–	–	–	–	MED (Rattus norvegicus [10]): inactive
Oc1nc(-c2ccc(CCN3CCN(c4cccc5ccccc45)CC3)cc2)cs1	> 10	80	65	–	>17.8	MED (Rattus norvegicus [1]): 10; IC50 [11]: 249 nM

From ChEMBL document CHEMBL1125261, “1-Naphthylpiperazine derivatives as potential atypical antipsychotic agents” (J Med Chem, 1991)
